{"source": "ChEMBL document CHEMBL1141106", "about": "“Synthesis, binding affinity at glutamic acid receptors, neuroprotective effects, and molecular modeling investigation of novel dihydroisoxazole amino acids” (J Med Chem, 2005)", "key": {"[1]": {"target": "T1, Metabotropic glutamate receptor 2 (Rattus norvegicus, UniProt P31421)", "T1 sequence (P31421 whole entry)": "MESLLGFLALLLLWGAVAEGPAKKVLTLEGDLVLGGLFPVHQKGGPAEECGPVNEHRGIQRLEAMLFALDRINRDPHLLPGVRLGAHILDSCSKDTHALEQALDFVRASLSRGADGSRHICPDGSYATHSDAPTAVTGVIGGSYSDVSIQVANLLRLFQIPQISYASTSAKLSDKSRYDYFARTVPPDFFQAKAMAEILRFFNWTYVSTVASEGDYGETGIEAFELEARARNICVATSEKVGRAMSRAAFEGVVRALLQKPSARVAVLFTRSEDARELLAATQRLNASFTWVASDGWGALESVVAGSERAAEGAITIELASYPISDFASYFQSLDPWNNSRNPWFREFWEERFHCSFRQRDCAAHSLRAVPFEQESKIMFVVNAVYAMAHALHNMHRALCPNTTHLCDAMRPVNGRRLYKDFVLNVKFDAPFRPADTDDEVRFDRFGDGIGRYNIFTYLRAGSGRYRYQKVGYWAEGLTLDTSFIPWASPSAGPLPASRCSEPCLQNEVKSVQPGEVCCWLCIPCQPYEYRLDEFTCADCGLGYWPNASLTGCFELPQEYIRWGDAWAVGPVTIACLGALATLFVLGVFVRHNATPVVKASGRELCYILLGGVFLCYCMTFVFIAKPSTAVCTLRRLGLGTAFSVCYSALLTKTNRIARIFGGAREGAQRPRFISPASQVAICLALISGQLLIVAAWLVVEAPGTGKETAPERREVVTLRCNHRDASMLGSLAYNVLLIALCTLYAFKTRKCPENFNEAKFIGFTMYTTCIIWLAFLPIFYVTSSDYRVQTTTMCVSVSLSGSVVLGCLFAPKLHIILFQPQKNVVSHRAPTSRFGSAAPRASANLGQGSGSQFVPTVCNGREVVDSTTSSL", "test": "Effective concentration against mGluR2 receptor expressed in CHO cells; call rule not given here", "format": "cell-based", "procedure,_shortened": "(§1)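 CHO cell lines stably expressing rat mGluR1a, mGluR2 or mGluR4a. Functional second-messenger read-out: intracellular calcium for mGluR1, cyclic AMP levels for mGluR2 and mGluR4. Values are mean ± SEM of at least three independent experiments.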"}, "[2]": {"target": "T1, Metabotropic glutamate receptor 2", "test": "Binding affinity for mGluR2 receptor expressed in CHO cells", "format": "cell-based"}, "[3]": {"target": "T2, Metabotropic glutamate receptor 1 (Rattus norvegicus, UniProt P23385)", "T2 sequence (P23385 whole entry)": "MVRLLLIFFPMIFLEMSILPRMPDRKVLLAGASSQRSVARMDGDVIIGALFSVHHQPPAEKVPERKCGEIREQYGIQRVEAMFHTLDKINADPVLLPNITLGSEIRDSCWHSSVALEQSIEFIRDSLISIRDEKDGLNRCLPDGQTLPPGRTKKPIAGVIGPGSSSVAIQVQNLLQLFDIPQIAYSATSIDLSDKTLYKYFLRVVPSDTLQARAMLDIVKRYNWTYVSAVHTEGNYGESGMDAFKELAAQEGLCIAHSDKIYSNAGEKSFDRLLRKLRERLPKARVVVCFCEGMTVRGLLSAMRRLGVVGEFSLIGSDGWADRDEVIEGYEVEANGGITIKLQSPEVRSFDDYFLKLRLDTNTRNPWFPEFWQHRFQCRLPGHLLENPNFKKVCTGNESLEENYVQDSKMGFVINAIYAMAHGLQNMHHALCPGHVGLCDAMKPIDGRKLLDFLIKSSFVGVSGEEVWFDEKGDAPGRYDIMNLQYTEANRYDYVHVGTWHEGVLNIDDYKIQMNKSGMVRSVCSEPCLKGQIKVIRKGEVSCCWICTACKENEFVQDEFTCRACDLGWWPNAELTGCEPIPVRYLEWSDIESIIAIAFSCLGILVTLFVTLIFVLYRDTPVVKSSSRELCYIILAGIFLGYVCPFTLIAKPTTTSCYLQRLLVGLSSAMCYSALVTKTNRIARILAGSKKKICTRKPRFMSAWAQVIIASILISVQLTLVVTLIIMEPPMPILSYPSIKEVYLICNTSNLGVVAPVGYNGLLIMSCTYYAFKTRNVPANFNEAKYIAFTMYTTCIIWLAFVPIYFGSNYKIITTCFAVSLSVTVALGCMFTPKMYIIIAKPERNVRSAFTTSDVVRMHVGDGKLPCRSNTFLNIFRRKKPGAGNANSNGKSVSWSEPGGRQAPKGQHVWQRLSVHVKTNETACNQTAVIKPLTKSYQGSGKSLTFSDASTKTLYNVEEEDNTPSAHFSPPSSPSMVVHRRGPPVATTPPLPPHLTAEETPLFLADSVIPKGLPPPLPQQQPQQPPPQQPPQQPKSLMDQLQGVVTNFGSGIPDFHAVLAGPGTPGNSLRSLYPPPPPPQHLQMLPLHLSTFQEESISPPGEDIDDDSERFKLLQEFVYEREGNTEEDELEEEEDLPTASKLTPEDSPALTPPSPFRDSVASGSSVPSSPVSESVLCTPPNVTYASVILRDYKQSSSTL", "test": "Effective concentration against mGluR1 receptor expressed in CHO cells", "format": "cell-based", "procedure,_shortened": "as §1"}, "[4]": {"target": "T2, Metabotropic glutamate receptor 1", "test": "Binding affinity for mGluR1 receptor expressed in CHO cells", "format": "cell-based"}, "[5]": {"target": "Glutamate receptor ionotropic, AMPA (Rattus norvegicus, UniProt P19490+P19491+P19492+P19493)", "test": "In vitro inhibitory concentration against AMPA receptor using [3H]AMPA", "format": "protein-complex assay", "procedure,_shortened": "(§2)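 Displacement binding to rat cortical membranes. Radioligands: NMDA site 2 nM [3H]CGP 39653; AMPA site 5 nM [3H]AMPA; KA site 5 nM [3H]KA without CaCl2. Bound radioactivity was counted by scintillation. IC50 came from nonlinear regression with a Hill-coefficient inhibition equation on percent of total specific binding. Mean ± SEM of at least three independent experiments.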"}, "[6]": {"target": "Glutamate receptor ionotropic, kainate", "test": "In vitro inhibitory concentration against KA receptor using [3H]KA", "format": "protein-complex assay, Rattus norvegicus", "procedure,_shortened": "as §2"}, "[7]": {"target": "T3, Metabotropic glutamate receptor 4 (Rattus norvegicus, UniProt P31423)", "T3 sequence (P31423 whole entry)": "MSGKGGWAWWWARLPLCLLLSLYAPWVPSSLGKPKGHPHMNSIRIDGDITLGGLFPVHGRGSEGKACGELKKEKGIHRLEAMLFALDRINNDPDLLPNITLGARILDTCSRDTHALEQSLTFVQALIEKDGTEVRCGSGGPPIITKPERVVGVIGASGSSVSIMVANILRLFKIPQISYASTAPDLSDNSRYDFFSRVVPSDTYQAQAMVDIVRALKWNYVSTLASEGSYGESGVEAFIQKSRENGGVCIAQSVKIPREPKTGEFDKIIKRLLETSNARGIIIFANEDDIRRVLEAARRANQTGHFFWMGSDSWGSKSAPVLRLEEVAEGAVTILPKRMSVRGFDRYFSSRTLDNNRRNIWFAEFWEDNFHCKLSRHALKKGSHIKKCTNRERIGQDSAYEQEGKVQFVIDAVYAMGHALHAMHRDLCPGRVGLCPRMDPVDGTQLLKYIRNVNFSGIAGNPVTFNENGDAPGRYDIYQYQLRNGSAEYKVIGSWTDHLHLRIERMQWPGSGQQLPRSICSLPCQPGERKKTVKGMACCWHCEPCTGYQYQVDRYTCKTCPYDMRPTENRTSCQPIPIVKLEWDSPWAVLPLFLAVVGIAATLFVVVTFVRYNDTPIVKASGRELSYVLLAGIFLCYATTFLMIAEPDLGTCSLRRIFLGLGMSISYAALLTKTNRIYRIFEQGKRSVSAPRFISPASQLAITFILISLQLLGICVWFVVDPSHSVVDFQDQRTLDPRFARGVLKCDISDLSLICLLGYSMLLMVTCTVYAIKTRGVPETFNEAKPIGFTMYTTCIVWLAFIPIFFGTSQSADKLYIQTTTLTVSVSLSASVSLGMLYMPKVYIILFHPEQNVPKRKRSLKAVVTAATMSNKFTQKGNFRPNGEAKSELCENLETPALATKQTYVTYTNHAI", "test": "Binding affinity for mGluR4 receptor expressed in CHO cells", "format": "cell-based"}, "[8]": {"test": "Inhibition of 10 uM NMDA induced electrophysiological response in rat cortical wedge preparation"}, "[9]": {"target": "T3, Metabotropic glutamate receptor 4", "test": "Effective concentration against mGluR4 receptor expressed in CHO cells", "format": "cell-based", "procedure,_shortened": "as §1"}, "[10]": {"target": "Glutamate NMDA receptor", "test": "In vitro binding affinity for NMDA receptor using [3H]-CGP- 39653", "format": "protein-complex assay, Rattus norvegicus", "procedure,_shortened": "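Displacement binding to rat cortical membranes. Bound radioactivity was counted by scintillation. IC50 came from nonlinear regression with a Hill-coefficient inhibition equation on percent of total specific binding. Mean ± SEM of at least three independent experiments.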"}, "[11]": {"target": "T1, Metabotropic glutamate receptor 2", "test": "Effective concentration against mGluR2 receptor expressed in CHO cells; weak", "format": "cell-based", "procedure,_shortened": "as §1"}, "[12]": {"target": "Metabotropic glutamate receptor 4 (Rattus norvegicus) (UniProt P31423)", "sequence (P31423 whole entry, looked up)": "as the sequence (P31423 whole entry) above", "test": "Binding affinity for mGluR4 receptor expressed in CHO cells; weak"}}, "data": [{"smiles": "N[C@]1(C(=O)O)C[C@@H]2ON=C(C(=O)O)[C@@H]2C1", "values": [{"measurement": "EC50", "setting": "[1]", "value": "> 1000", "unit": "µM"}, {"measurement": "Ki", "setting": "[2]", "value": "> 1", "unit": "mM"}, {"measurement": "EC50", "setting": "[3]", "value": "> 1", "unit": "mM"}, {"measurement": "Ki", "setting": "[4]", "value": "> 1000", "unit": "µM"}]}, {"smiles": "N[C@@H](C[C@H]1CC(C(=O)O)=NO1)C(=O)O", "values": [{"measurement": "IC50", "setting": "[5]", "value": "> 100", "unit": "µM"}, {"measurement": "IC50", "setting": "[6]", "value": "> 100", "unit": "µM"}]}, {"smiles": "NC(CC1CC(C(=O)O)=NO1)C(=O)O", "note": "(racemic; form 1)", "values": [{"measurement": "EC50", "setting": "[1]", "value": "> 1000", "unit": "µM"}, {"measurement": "Ki", "setting": "[7]", "value": "> 1", "unit": "mM"}, {"measurement": "IC50", "setting": "[8]", "value": 14.2, "unit": "µM"}, {"measurement": "IC50", "setting": "[5]", "value": "> 100", "unit": "µM"}, {"measurement": "Ki", "setting": "[2]", "value": "> 1", "unit": "mM"}, {"measurement": "IC50", "setting": "[6]", "value": "> 100", "unit": "µM"}, {"measurement": "EC50", "setting": "[3]", "value": "> 1", "unit": "mM"}, {"measurement": "EC50", "setting": "[9]", "value": "> 1", "unit": "mM"}, {"measurement": "Ki", "setting": "[10]", "value": 210, "unit": "nM"}, {"measurement": "Ki", "setting": "[4]", "value": "> 1000", "unit": "µM"}]}, {"smiles": "N[C@@H](C[C@@H]1CC(C(=O)O)=NO1)C(=O)O", "values": [{"measurement": "IC50", "setting": "[5]", "value": "> 100", "unit": "µM"}, {"measurement": "IC50", "setting": "[6]", "value": "> 100", "unit": "µM"}, {"measurement": "Ki", "setting": "[10]", "value": 1900, "unit": "nM"}]}, {"smiles": "NC1(C(=O)O)CC2ON=C(C(=O)O)C2C1", "note": "(racemic; form 1)", "values": [{"measurement": "Ki", "setting": "[7]", "value": "> 1", "unit": "mM"}, {"measurement": "IC50", "setting": "[8]", "value": 14, "unit": "µM"}, {"measurement": "IC50", "setting": "[5]", "value": "> 100", "unit": "µM"}, {"measurement": "IC50", "setting": "[6]", "value": "> 100", "unit": "µM"}, {"measurement": "EC50", "setting": "[9]", "value": "> 1", "unit": "mM"}, {"measurement": "Ki", "setting": "[10]", "value": 370, "unit": "nM"}, {"measurement": "Ki", "setting": "[4]", "value": 94, "unit": "µM"}]}, {"smiles": "N[C@@]1(C(=O)O)C[C@@H]2C(C(=O)O)=NO[C@@H]2C1", "values": [{"measurement": "EC50", "setting": "[1]", "value": "> 1000", "unit": "µM"}, {"measurement": "Ki", "setting": "[7]", "value": "> 1", "unit": "mM"}, {"measurement": "IC50", "setting": "[5]", "value": "> 100", "unit": "µM"}, {"measurement": "Ki", "setting": "[2]", "value": "> 1", "unit": "mM"}, {"measurement": "IC50", "setting": "[6]", "value": "> 100", "unit": "µM"}, {"measurement": "EC50", "setting": "[3]", "value": "> 1", "unit": "mM"}, {"measurement": "EC50", "setting": "[9]", "value": "> 1", "unit": "mM"}, {"measurement": "Ki", "setting": "[10]", "value": 233, "unit": "nM"}, {"measurement": "Ki", "setting": "[4]", "value": "> 1000", "unit": "µM"}]}, {"smiles": "NC1(C(=O)O)CC2ON=C(C(=O)O)C2C1", "note": "(racemic; form 2)", "values": [{"measurement": "EC50", "setting": "[1]", "value": 16, "unit": "µM"}, {"measurement": "Ki", "setting": "[7]; cho", "value": "> 1", "unit": "mM"}, {"measurement": "EC50", "setting": "[9]; cho", "value": "> 1", "unit": "mM"}, {"measurement": "Ki", "setting": "[10]", "value": "> 100000", "unit": "nM"}, {"measurement": "Ki", "setting": "[4]", "value": 27, "unit": "µM"}]}, {"smiles": "N[C@@]1(C(=O)O)C[C@@H]2ON=C(C(=O)O)[C@@H]2C1", "values": [{"measurement": "EC50", "setting": "[11]", "value": "Not Active"}, {"measurement": "Ki", "setting": "[10]", "value": 47000, "unit": "nM"}]}, {"smiles": "N[C@H](C[C@H]1CC(C(=O)O)=NO1)C(=O)O", "values": [{"measurement": "IC50", "setting": "[5]", "value": "> 100", "unit": "µM"}, {"measurement": "IC50", "setting": "[6]", "value": "> 100", "unit": "µM"}, {"measurement": "Ki", "setting": "[10]", "value": 100, "unit": "nM"}]}, {"smiles": "N[C@H](C[C@@H]1CC(C(=O)O)=NO1)C(=O)O", "values": [{"measurement": "IC50", "setting": "[5]", "value": "> 100", "unit": "µM"}, {"measurement": "IC50", "setting": "[6]", "value": "> 100", "unit": "µM"}, {"measurement": "Ki", "setting": "[10]", "value": 510, "unit": "nM"}]}, {"smiles": "N[C@]1(C(=O)O)C[C@@H]2C(C(=O)O)=NO[C@@H]2C1", "values": [{"measurement": "EC50", "setting": "[1]", "value": 9.1, "unit": "µM"}, {"measurement": "Ki", "setting": "[7]", "value": "> 1", "unit": "mM"}, {"measurement": "Ki", "setting": "[12]", "value": "weak"}, {"measurement": "EC50", "setting": "[9]", "value": "> 1", "unit": "mM"}, {"measurement": "Ki", "setting": "[4]", "value": 33, "unit": "µM"}]}, {"smiles": "NC(CC1CC(C(=O)O)=NO1)C(=O)O", "note": "(racemic; form 2)", "values": [{"measurement": "IC50", "setting": "[8]", "value": 30.5, "unit": "µM"}, {"measurement": "Ki", "setting": "[10]", "value": 960, "unit": "nM"}]}]}
